Experimental data: ChEMBL document CHEMBL1139997, “Structural basis for the activity of the RSK-specific inhibitor, SL0101” (Bioorg Med Chem, 2007)
Active and inactive are the calls of the source. The rule behind the calls is not given here.

Assays:
[1] = Inhibition of RSK expressed in SF9 cells; design: species or system Homo sapiens
MCF7 [2] = assay: Inhibition of RSK mediated mitogen-induced p140 phosphorylation in MCF7 cells pretreated at 75 uM; format: cell-based; conditions: Homo sapiens
How it was run: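 MCF-7 cells were seeded at 3×10^5 per well and serum-starved 24 h. They were pre-incubated with inhibitor or vehicle (2 h per legend; methods state 4 h), then given 500 nM PMA or vehicle for 20 min. Cells were lysed in boiling SDS buffer without DTT, and lysates were normalized for total protein before immunoblotting for phospho-p140.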

[3] = Growth inhibition of human MCF10A cells at 75 uM 48 hrs; format: cell-based, MCF-10A
How it was run: (§1)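 MCF-7 or MCF-10A cells were seeded at 5000 per well in ATCC-recommended medium. After 24 h the medium was replaced with medium containing compound or vehicle. Viability was read 48 h later by luminescent cell-viability reagent. Results are fold proliferation as % of vehicle-treated cells, mean of n = 2 in quadruplicate ± SD. EC50 was obtained by best-fit curve analysis.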

MCF7 [4] = assay: Antiproliferative activity against human MCF7 cells at 75 uM after 48 hrs; format: functional, cell-based; how it was run: as §1
Homo sapiens = species on record: Homo sapiens; assay: Inhibition of RSK activity at 75 uM
[5] = Antiproliferative activity against human MCF10A cells at 15 uM; format: cell-based; conditions: mcf-10a; how it was run: as §1
MCF7 [6] = assay: Antiproliferative activity against human MCF7 cells at 15 uM; format: functional; how it was run: as §1
[7] = Inhibition of RSK expressed in SF9 cells at 10 uM; conditions: Homo sapiens
MCF7 [8] = assay: Antiproliferative activity against human MCF7 cells after 48 hrs; format: functional, cell-based; how it was run: as §1
MCF7 [9] = assay: Antiproliferative activity against human MCF7 cells at 100 uM after 48 hrs; format: functional; how it was run: as §1
MCF7 [10] = assay: Antiproliferative activity against human MCF7 cells at >100 uM after 48 hrs; format: functional, cell-based; how it was run: as §1
[11] = Antiproliferative activity against human MCF10A cells up to 200 uM after 48 hrs; format: cell-based; conditions: mcf-10a; how it was run: as §1

CCO[C@@H]1[C@@H](OCC)[C@@H](O)[C@H](Oc2c(-c3ccc(O)cc3)oc3cc(O)cc(O)c3c2=O)O[C@H]1C gave an IC50 [1] of 0.129 µM.
For CC(=O)O[C@@H]1[C@@H](OC(C)=O)[C@@H](O)[C@H](Oc2c(-c3ccc(O)cc3)oc3cccc(O)c3c2=O)O[C@H]1C, the Activity (MCF7 [2]) was “Active”, the inhibition at 48 h, 75 µM [3] was 25% and the Activity (MCF7 [4]) was “Active”. The Activity (Homo sapiens) was “Active” and the IC50 [1] was 1.56 µM.
For CC(=O)Oc1ccc(-c2oc3cc(OC(C)=O)cc(OC(C)=O)c3c(=O)c2O[C@@H]2O[C@@H](C)[C@H](OC(C)=O)[C@@H](OC(C)=O)[C@H]2OC(C)=O)cc1, the Activity [5] was “Not Active”, the Activity (MCF7 [6]) was 50% and the inhibition [7] was 50%.
For COc1ccc(-c2oc3cc(OC)cc(OC)c3c(=O)c2O[C@@H]2O[C@@H](C)[C@H](OC(C)=O)[C@@H](OC(C)=O)[C@H]2O)cc1, the Activity ([1]; Homo sapiens) was “inactive”.
With CC(=O)O[C@@H]1[C@@H](OC(C)=O)[C@@H](O)[C@H](Oc2c(-c3ccccc3)oc3cccc(O)c3c2=O)O[C@H]1C the inhibition (MCF7 [2]) was 50%, the inhibition at 48 h, 75 µM [3] was 25% and the Activity (MCF7 [4]) was “Active”. The Activity (Homo sapiens) was “Active” and the IC50 [1] was 13.2 µM.
In the case of C[C@@H]1O[C@@H](Oc2c(-c3ccc(O)cc3)oc3cc(O)cc(O)c3c2=O)[C@H](O)[C@H](O)[C@H]1O [AFZELIN], the Activity (MCF7 [8]) is reported as “inactive” and the IC50 [1] is reported as 4.37 µM.
CC(=O)O[C@@H]1[C@@H](OC(C)=O)[C@@H](O)[C@H](Oc2c(-c3ccc(O)cc3)oc3cc(O)ccc3c2=O)O[C@H]1C gave an Activity (MCF7 [9]) of 50% and an IC50 [1] of 24.6 µM.
With CC(=O)O[C@@H]1[C@@H](OC(C)=O)[C@@H](O)[C@H](Oc2c(-c3ccc(O)cc3)oc3cc(O)cc(O)c3c2=O)O[C@H]1C the Activity (MCF7 [10]) was “Active” and the Activity [11] was “Not Active”.
